Assay outcomes (PubChem)
MT stabilizer – microtubule stabilizers in HeLa cells, primary screen, imaging, high-content imaging; HeLa tubulin immunostaining HCS, 24 h; share of cells brighter than vehicle mean+2SD; % tubulin-high responders, % at 10 µM; hit rate 0.83% among 200,000;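 active means plate Z-score above 3 for both tubulin-high and condensed-nucleus cell shares, with cell loss under 80%, at 10 µM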;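 further: anti alpha tubulin signal scored within the nucleus-defined area of each cell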
Cl transport mod – KCC2 cotransporter modulators, thallium flux, primary screen, cell-based, HEK293 KCC2, FluoZin-2 fluorescence, MLSMR; Solute carrier family 12 member 5 (Homo sapiens), Q9H2X9; KCC2 cells, thallium flux FluoZin-2 fluorescence; B-score of Tl+ flux slope (higher = more flux/activation; lower = inhibition) at 10 µM; hit rate 2.2% among 190,000; AID 1456, 2008;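 active means thallium flux slope and its plate-corrected score both differing from the plate sample mean at a set confidence after two filtering rounds, in either direction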;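 further: slope of fluorescence scaled to starting intensity during 10 to 20 s after thallium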
Target sequence (Q9H2X9 whole entry, looked up): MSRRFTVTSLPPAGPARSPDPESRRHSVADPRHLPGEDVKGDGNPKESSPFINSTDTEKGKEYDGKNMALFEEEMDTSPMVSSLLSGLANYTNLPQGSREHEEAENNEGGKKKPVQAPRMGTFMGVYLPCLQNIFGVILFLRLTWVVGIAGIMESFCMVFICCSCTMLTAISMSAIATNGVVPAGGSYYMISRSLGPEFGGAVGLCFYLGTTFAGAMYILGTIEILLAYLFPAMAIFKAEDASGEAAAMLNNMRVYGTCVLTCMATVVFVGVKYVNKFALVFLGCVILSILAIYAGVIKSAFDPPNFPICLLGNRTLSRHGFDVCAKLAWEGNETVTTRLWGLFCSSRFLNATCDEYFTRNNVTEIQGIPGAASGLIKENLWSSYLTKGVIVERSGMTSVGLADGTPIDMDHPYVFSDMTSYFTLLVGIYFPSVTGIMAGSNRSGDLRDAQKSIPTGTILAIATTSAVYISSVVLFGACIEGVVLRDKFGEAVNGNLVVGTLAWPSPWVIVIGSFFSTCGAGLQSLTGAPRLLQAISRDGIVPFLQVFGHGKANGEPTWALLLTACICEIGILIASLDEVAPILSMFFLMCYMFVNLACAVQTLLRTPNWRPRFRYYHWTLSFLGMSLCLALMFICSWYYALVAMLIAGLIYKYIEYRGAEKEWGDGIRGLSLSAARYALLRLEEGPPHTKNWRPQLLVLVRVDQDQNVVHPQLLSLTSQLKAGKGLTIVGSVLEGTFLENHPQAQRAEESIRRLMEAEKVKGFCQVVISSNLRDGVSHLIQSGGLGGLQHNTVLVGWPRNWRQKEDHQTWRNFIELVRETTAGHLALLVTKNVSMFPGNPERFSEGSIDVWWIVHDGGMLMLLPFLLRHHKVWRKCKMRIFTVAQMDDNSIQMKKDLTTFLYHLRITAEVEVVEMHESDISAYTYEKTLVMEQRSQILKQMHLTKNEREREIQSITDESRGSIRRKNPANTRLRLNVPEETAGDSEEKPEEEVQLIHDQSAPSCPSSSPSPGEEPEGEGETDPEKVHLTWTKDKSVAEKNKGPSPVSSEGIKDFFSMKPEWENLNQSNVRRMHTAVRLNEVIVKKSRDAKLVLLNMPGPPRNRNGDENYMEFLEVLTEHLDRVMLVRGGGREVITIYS
DTT redox prof – compounds producing H2O2 with reducing agent – biochemical, NIH compound library profiling, artefact control for MLSCN library redox annotation, primary screen; activation, % at 10 µM; hit rate 0.03% among 200,000; AID 878, 2007; DTT-dependent redox cycling H2O2, phenol red/HRP absorbance; 100% = 100 µM peroxide control, 0% = buffer;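 active means activation of at least 50% relative to the plate's high and low controls in the primary single-dose screen; inactive means activation below 50%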;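 further: compound incubated with DTT at 0.8 mM final as the reducing agent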
ROMK primary – ROMK potassium channel modulators, primary screen, cell-based, thallium flux, MLSMR library; ATP-sensitive inward rectifier potassium channel 1 (Homo sapiens), P48048; Tet-inducible ROMK, thallium flux fluorescence; actives lie on both sides; B-score at 10 µM; hit rate 2% among 130,000;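 active means signal ratio slope over the read window, or its plate-corrected B-score, at least 3 SD from the plate mean, either direction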;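 further: B-score of the F/F0 ratio slope over 7 to 12 s after thallium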
b-catenin transl – modulators of beta-catenin nuclear translocation, primary screen, imaging, HeLa cells, immunofluorescence, high-content; nuclear translocation activity, % at 5 µM; hit rate 0.3% among 190,000;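 active means nuclear translocation activity above 50% at 5 µM, with a well cell count of 50 or more; inconclusive means wells under 50 cells across six images, flagged as toxic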;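 further: per-cell ratio of nuclear to cytoplasmic median beta-catenin stain intensity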
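Test system: human HeLa cell line; Doses: 5 µM primary, 0.02–20 µM confirmation; Incubation: 24 h compound exposure, 37°C; Detection: beta-catenin immunofluorescence imaging with DAPI; Read-out: beta-catenin nuclear/cytoplasmic ratio, % activation.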
KCC2 secondary – KCC2 modulators in sodium-free buffer, confirmation, cell-based, HEK293 KCC2, thallium flux, secondary assay | hit rate 15% among 3,700 | normalised thallium flux (F/F0 slope) at 10 µM | FluoZin2 fluorescence; hits give high values | shares compounds with Cl transport mod;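 active means thallium flux slope above the same plate's solvent-only control mean plus 3 SD; inconclusive means the two replicate wells disagree; inactive means no significant difference from solvent-only control wells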
KCC2 bumet counter – thallium flux persisting under bumetanide in KCC2 cells, confirmation, counter-screen for KCC2 modulator project, cell-based, HEK293 KCC2, FluoZin2, secondary assay 3. shares compounds with Cl transport mod. AID 1714, 2009. hit rate 49% among 3,700. HEK293-KCC2 + bumetanide/ouabain; hits give high values. normalized thallium flux at 10 µM;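 active means thallium entry rate above the same plate's blocked-transporter control wells by more than 3 SD; inconclusive means the two repeat wells disagree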;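 further: raw slope of fluorescence over initial fluorescence between 10 and 20 s after thallium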
KCC2 sec2 – KCC2 modulators without ouabain present, confirmation, cell-based, HEK293 KCC2, thallium flux, FluoZin2, secondary assay 2. shares compounds with Cl transport mod. normalized thallium flux at 10 µM. hit rate 23% among 3,700. thallium flux FluoZin2 fluorescence; actives lie on both sides; F/F0 rise rate, 10–20 s post-thallium. AID 1715, 2009;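 active means thallium flux slope more than 3 SD above or below the plate's solvent-only control mean, mostly below; inconclusive means the two repeat wells disagreed; inactive means no significant shift from solvent-only controls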
HEK counter1 – thallium flux modulation in parental HEK cells, confirmation, counter-screen for KCC2 modulator project, cell-based, counterscreen 1; hit rate 46% among 3,700; shares compounds with Cl transport mod; HEK293 parental cells, thallium flux FluoZin2, ouabain; baseline-ratio fluorescence slope, 10–20 s after thallium; thallium flux rate (normalised fluorescence) at 10 µM;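 active means thallium flux rate significantly above the same plate's solvent-only control wells, beyond their mean plus 3 SD; inconclusive means the two replicate wells gave conflicting results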
KCC2 retest ouab – KCC2 inhibitors and activators, ouabain retest, confirmation, HEK-KCC2 cells; raw Tl+ flux slope (below DMSO = inhibition, above = activation) at 10 µM; AID 1717, 2009; HEK293-KCC2, thallium flux FluoZin2 fluorescence; bidirectional: low = inhibitor, high = activator; shares compounds with Cl transport mod; hit rate 48% among 3,700;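 active means thallium flux slope beyond 3 SD from same-plate DMSO control mean in most replicates, usually higher, sometimes lower; inconclusive means repeat tests gave conflicting results; inactive means no significant difference from controls in most replicates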;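 further: slope of initial-normalized fluorescence between seconds 10 and 20 after thallium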
HEK counter2 – native HEK Tl+ uptake effects, second counter-screen – HEK cells, counterscreen 2, counter-screen for KCC2 modulator project, confirmation. hit rate 33% among 3,700. AID 1718, 2009. thallium flux slope at 10 µM. HEK293 parental, thallium flux FluoZin-2 fluorescence slope. shares compounds with Cl transport mod;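 active means thallium flux slope above the same plate's solvent-control mean plus 3 SD in both duplicate wells; inconclusive means duplicate wells that disagreed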;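 further: run without ouabain in cells lacking the KCC2 cotransporter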
Numbers stand for hits. Shown are actives, neighbours in structure and some others; about 3.7% of the full set was active somewhere.

O=C(Nc1ccc(Cc2ccncc2)cc1)c1ccc(N2CCOCC2)c([N+](=O)[O-])c1 was read as MT stabilizer inactive, Cl transport mod -5.9, DTT redox prof inactive, ROMK primary inactive, b-catenin transl inactive, KCC2 secondary inactive, KCC2 bumet counter inconclusive, KCC2 sec2 inconclusive, HEK counter1 inactive, KCC2 retest ouab 0.016 and HEK counter2 inactive.
Cc1ccc(C(=O)NC(=S)NCC2CCCO2)cc1Br (stereo not drawn) was read as MT stabilizer inactive, Cl transport mod 12, DTT redox prof inactive, ROMK primary inactive, KCC2 secondary inactive, KCC2 bumet counter 0.022, KCC2 sec2 inactive, HEK counter1 0.028, KCC2 retest ouab 0.028 and HEK counter2 inactive.
Screening Cn1c(CNC(=O)c2ccccc2F)nnc1SCCOc1ccccc1 returned MT stabilizer inactive, Cl transport mod inactive, DTT redox prof inactive, ROMK primary inactive and b-catenin transl inactive.
CC1(C)CC(=O)c2c(-c3cccnc3)n[nH]c2C1 was read as MT stabilizer inactive, DTT redox prof inactive, ROMK primary inactive, b-catenin transl inactive, KCC2 secondary inactive, KCC2 bumet counter inactive, KCC2 sec2 inactive, HEK counter1 inactive, KCC2 retest ouab inactive and HEK counter2 inactive.
COc1ccc(-c2coc3cc4oc(=O)cc(C)c4cc23)cc1F was read as MT stabilizer inactive, Cl transport mod inactive, DTT redox prof inactive and b-catenin transl inactive.
Screening O=C(c1coc2ccccc2c1=O)N1CCN(c2cccc(C(F)(F)F)c2)CC1 returned MT stabilizer inactive, Cl transport mod -4, DTT redox prof inactive, b-catenin transl inactive, KCC2 secondary inactive, KCC2 bumet counter inactive, KCC2 sec2 inactive, HEK counter1 inactive, KCC2 retest ouab inactive and HEK counter2 inactive.
Cc1ccc(NC(=O)COC(=O)CC2CCCC2)cc1Cl was read as MT stabilizer inactive, Cl transport mod inactive, DTT redox prof inactive, ROMK primary inactive and b-catenin transl inactive.
O=C(Nc1nnc(-c2cccnc2)o1)c1cccc(Cl)c1 was read as MT stabilizer inactive, Cl transport mod 14.3, DTT redox prof inactive, ROMK primary inactive, b-catenin transl inactive, KCC2 secondary inconclusive, KCC2 bumet counter 0.0271, KCC2 sec2 inactive, HEK counter1 inconclusive, KCC2 retest ouab 0.0339 and HEK counter2 inactive.
Cc1nc(Nc2ccccc2)sc1-c1ccccc1 was read as MT stabilizer inactive, Cl transport mod inactive, DTT redox prof inactive, ROMK primary inactive and b-catenin transl inactive.
Cc1sc2nc(C3CC3)nc(SCC(=O)N3CCc4ccccc4C3)c2c1C was read as MT stabilizer inactive, Cl transport mod inactive, DTT redox prof inactive and b-catenin transl inactive.
For Cc1cc(Nc2n[nH]c(N)c2C#N)ccc1F the results were MT stabilizer inactive, Cl transport mod inactive, DTT redox prof inactive and b-catenin transl inactive.
For CC1Cc2ccccc2N1CC(=O)Nc1ccc(Cl)c(S(=O)(=O)N(C)C)c1 (stereo not drawn) the results were MT stabilizer inactive, Cl transport mod inactive, DTT redox prof inactive, ROMK primary inactive and b-catenin transl inactive.
O=C(CSc1nnc(COc2cccc3cccnc23)o1)c1ccc(F)cc1 was read as MT stabilizer inactive, DTT redox prof inactive, ROMK primary inactive, b-catenin transl inactive, KCC2 secondary inactive, KCC2 bumet counter inactive, KCC2 sec2 inactive, HEK counter1 inactive, KCC2 retest ouab 0.015 and HEK counter2 inactive.
`Cc1ccc(N(C)C(=O)N2CCN(S(=O)(=O)c3ccc4ccccc4c3)CC2)cc1` gave MT stabilizer inactive, Cl transport mod inactive, DTT redox prof inactive and ROMK primary inactive.
O=C(CN1C(=O)c2ccccc2C1=O)N1CCN(C2c3ccccc3-c3ccccc32)CC1 was read as MT stabilizer inactive, Cl transport mod inactive, DTT redox prof inactive and b-catenin transl inactive.
Cc1sc(NC(=S)NC(=O)c2ccco2)c(C#N)c1C was read as MT stabilizer inactive, Cl transport mod 22, DTT redox prof inactive, ROMK primary inactive, b-catenin transl inactive, KCC2 secondary inactive, KCC2 bumet counter 0.022, KCC2 sec2 inconclusive, HEK counter1 0.023, KCC2 retest ouab 0.03 and HEK counter2 0.019.
For COc1ccc(S(=O)(=O)N2CC(O)CC2C(=O)Nc2cccnc2)cc1 (stereo not drawn) the results were b-catenin transl inactive.
For Cc1ccc(CNC(=O)c2cc(COc3c(F)cccc3F)on2)s1 the results were MT stabilizer inactive, DTT redox prof inactive, ROMK primary inactive, b-catenin transl inactive, KCC2 secondary inactive, KCC2 bumet counter inactive, KCC2 sec2 inactive, HEK counter1 inactive, KCC2 retest ouab 0.015 and HEK counter2 inactive.
CCN(CC(=O)NC1CCS(=O)(=O)C1)S(=O)(=O)c1ccc(C)cc1C (stereo not drawn) was read as MT stabilizer inactive, Cl transport mod inactive, DTT redox prof inactive, ROMK primary inactive and b-catenin transl inactive.
For O=C(N/N=C\c1cccc(Cl)c1)c1n[nH]c2c1CCCC2 the results were MT stabilizer inactive, Cl transport mod inactive, DTT redox prof inactive, ROMK primary inactive and b-catenin transl inactive.
For CC(=O)NC1(C(F)(F)F)C(=O)Nc2c1c(=O)[nH]c(=O)n2CC(C)C (stereo not drawn) the results were MT stabilizer inactive, Cl transport mod inactive, DTT redox prof inactive, ROMK primary inactive and b-catenin transl inactive.
For CCOC(=O)c1c(NS(C)(=O)=O)sc2c1CCC(C)C2 (stereo not drawn) the results were MT stabilizer inactive, Cl transport mod 22.6, DTT redox prof inactive, ROMK primary inactive, b-catenin transl inactive, KCC2 secondary 0.0197, KCC2 bumet counter 0.0586, KCC2 sec2 inactive, HEK counter1 0.0275, KCC2 retest ouab 0.0524 and HEK counter2 0.0136.
